This passage reports inhibition results from PubChem BioAssay AID1793 (Vanderbilt High Throughput Screening Facility, 2009).

Common to all, as to assay: off-target binding across receptor and channel panel, profiling panel, selectivity assay for Cl- transport modulator project, biochemical, MDS panel, antagonist ancillary profile (AID 1793)
Test [1] addresses Beta-1 adrenergic receptor (Homo sapiens) (UniProt P08588). The conditions noted are these: MDS Pharma radioligand binding panel, % inhibition; measured here: Adrenergic b1 human; at 10 µM; stronger effect = higher value. In outline:
(§1)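 Evaluation: off-target activity per panel target. Material: GPCR, ion channel, transporter off-target panel. Doses: lead compound at one single concentration, 10 µM.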

Test [2] concerns the target Alpha-1A adrenergic receptor (Rattus norvegicus) (UniProt P43140). Particulars: MDS Pharma radioligand binding panel, % inhibition; measured here: Adrenergic a1A rat; at 10 µM; stronger effect = higher value. In outline:
as §1

For test [3], the target named is Androgen receptor (Rattus norvegicus) (UniProt P15207). The conditions noted are these: MDS Pharma radioligand binding panel, % inhibition; measured here: Androgen receptor rat; at 10 µM; stronger effect = higher value. The gist of the method:
as §1

Test [4] has as its target Adenosine receptor A1 (Homo sapiens) (UniProt P30542). Particulars: MDS Pharma radioligand binding panel, % inhibition; at 10 µM; stronger effect = higher value. The gist of the method: as §1
The target in test [5] is Alpha-1B adrenergic receptor (Rattus norvegicus) (UniProt P15823). The conditions noted are these: MDS Pharma radioligand binding panel, % inhibition; measured here: Adrenergic a1B rat; at 10 µM; stronger effect = higher value. In outline: as §1
Chain of Alpha-1B adrenergic receptor (Rattus norvegicus) (P15823 whole entry, looked up): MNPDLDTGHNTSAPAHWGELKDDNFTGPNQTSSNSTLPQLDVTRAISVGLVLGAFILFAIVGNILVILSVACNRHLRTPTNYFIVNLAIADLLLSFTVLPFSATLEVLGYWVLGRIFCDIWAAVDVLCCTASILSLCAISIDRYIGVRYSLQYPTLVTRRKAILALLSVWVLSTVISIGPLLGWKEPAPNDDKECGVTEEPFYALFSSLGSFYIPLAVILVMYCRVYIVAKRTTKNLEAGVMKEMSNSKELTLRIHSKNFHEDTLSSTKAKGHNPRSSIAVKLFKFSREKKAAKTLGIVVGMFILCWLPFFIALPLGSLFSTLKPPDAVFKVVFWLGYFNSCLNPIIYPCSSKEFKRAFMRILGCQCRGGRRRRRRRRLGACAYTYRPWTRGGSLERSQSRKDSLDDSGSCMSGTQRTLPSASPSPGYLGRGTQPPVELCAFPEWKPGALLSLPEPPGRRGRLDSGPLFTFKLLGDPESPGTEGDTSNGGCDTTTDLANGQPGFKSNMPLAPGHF
The target in test [6] is Adenosine receptor A2a (Homo sapiens) (UniProt P29274). The conditions noted are these: MDS Pharma radioligand binding panel, % inhibition; measured here: Adenosine A2 human; at 10 µM; stronger effect = higher value. The gist of the method:
as §1

For test [7], the target named is Beta-2 adrenergic receptor (Homo sapiens) (UniProt P07550). The conditions noted are these: MDS Pharma radioligand binding panel, % inhibition; measured here: Adrenergic b2 human; at 10 µM; stronger effect = higher value. The gist of the method: as §1
Chain of Beta-2 adrenergic receptor (Homo sapiens) (P07550 whole entry, looked up): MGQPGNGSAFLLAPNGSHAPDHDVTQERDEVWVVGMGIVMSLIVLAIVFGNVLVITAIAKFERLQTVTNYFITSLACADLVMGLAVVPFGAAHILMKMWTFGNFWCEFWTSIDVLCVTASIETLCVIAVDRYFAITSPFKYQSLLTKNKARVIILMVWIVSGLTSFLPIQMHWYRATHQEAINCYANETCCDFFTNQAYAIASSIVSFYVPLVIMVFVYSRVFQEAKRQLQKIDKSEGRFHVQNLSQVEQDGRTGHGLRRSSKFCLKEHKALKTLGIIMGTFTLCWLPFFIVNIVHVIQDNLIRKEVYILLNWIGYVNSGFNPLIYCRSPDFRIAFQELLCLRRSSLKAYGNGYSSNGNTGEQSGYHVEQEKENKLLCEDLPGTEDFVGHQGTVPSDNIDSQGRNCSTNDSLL
Test [8] deals with Alpha-2A adrenergic receptor (Homo sapiens) (UniProt P08913). The conditions noted are these: MDS Pharma radioligand binding panel, % inhibition; measured here: Adrenergic a2A human; at 10 µM; stronger effect = higher value. In outline: as §1
Chain of Alpha-2A adrenergic receptor (Homo sapiens) (P08913 whole entry, looked up): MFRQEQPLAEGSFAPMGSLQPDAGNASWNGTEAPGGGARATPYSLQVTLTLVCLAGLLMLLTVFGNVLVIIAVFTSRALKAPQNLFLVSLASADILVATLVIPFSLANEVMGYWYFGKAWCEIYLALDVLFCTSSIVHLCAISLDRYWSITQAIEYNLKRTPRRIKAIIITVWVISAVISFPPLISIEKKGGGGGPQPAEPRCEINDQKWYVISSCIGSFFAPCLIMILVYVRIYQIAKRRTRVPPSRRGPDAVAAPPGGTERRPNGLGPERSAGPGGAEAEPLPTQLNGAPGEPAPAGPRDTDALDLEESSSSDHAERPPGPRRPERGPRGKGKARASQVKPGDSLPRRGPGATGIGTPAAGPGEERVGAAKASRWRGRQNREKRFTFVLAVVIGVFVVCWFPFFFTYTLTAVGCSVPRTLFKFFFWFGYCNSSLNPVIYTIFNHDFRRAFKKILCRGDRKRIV
The target in test [9] is Voltage-dependent L-type calcium channel subunit alpha-1C (Rattus norvegicus) (UniProt P22002). Particulars: MDS Pharma radioligand binding panel, % inhibition; measured here: L-type Ca channel BTZ rat; at 10 µM; stronger effect = higher value. In outline:
as §1

Test [10] has as its target B1 bradykinin receptor (Homo sapiens) (UniProt P46663). Particulars: MDS Pharma radioligand binding panel, % inhibition; measured here: Bradykinin B1 human; at 10 µM; stronger effect = higher value. In outline: as §1
For test [11], the target named is B2 bradykinin receptor (Homo sapiens) (UniProt P30411). The conditions noted are these: MDS Pharma radioligand binding panel, % inhibition; measured here: Bradykinin B2 human; at 10 µM; stronger effect = higher value. In outline:
as §1

The target of test [12] is Adenosine receptor A3 (Homo sapiens) (UniProt P0DMS8). The conditions noted are these: MDS Pharma radioligand binding panel, % inhibition; measured here: Adenosine A3 human; at 10 µM; stronger effect = higher value. In outline:
as §1

Test [13] concerns the target Alpha-1D adrenergic receptor (Homo sapiens) (UniProt P25100). The conditions noted are these: MDS Pharma radioligand binding panel, % inhibition; measured here: Adrenergic a1D human; at 10 µM; stronger effect = higher value. In outline:
as §1

Chain of Adenosine receptor A1 (Homo sapiens) (P30542 whole entry, looked up): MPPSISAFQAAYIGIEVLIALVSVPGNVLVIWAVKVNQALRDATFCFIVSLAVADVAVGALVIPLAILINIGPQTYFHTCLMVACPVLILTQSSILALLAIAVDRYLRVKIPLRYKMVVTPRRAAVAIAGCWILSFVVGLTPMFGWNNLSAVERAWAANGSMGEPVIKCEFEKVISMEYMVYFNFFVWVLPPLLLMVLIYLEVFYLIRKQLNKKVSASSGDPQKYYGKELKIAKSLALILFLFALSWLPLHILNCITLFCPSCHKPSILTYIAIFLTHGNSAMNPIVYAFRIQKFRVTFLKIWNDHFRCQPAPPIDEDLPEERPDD
Chain of Voltage-dependent L-type calcium channel subunit alpha-1C (Rattus norvegicus) (P22002 whole entry, looked up): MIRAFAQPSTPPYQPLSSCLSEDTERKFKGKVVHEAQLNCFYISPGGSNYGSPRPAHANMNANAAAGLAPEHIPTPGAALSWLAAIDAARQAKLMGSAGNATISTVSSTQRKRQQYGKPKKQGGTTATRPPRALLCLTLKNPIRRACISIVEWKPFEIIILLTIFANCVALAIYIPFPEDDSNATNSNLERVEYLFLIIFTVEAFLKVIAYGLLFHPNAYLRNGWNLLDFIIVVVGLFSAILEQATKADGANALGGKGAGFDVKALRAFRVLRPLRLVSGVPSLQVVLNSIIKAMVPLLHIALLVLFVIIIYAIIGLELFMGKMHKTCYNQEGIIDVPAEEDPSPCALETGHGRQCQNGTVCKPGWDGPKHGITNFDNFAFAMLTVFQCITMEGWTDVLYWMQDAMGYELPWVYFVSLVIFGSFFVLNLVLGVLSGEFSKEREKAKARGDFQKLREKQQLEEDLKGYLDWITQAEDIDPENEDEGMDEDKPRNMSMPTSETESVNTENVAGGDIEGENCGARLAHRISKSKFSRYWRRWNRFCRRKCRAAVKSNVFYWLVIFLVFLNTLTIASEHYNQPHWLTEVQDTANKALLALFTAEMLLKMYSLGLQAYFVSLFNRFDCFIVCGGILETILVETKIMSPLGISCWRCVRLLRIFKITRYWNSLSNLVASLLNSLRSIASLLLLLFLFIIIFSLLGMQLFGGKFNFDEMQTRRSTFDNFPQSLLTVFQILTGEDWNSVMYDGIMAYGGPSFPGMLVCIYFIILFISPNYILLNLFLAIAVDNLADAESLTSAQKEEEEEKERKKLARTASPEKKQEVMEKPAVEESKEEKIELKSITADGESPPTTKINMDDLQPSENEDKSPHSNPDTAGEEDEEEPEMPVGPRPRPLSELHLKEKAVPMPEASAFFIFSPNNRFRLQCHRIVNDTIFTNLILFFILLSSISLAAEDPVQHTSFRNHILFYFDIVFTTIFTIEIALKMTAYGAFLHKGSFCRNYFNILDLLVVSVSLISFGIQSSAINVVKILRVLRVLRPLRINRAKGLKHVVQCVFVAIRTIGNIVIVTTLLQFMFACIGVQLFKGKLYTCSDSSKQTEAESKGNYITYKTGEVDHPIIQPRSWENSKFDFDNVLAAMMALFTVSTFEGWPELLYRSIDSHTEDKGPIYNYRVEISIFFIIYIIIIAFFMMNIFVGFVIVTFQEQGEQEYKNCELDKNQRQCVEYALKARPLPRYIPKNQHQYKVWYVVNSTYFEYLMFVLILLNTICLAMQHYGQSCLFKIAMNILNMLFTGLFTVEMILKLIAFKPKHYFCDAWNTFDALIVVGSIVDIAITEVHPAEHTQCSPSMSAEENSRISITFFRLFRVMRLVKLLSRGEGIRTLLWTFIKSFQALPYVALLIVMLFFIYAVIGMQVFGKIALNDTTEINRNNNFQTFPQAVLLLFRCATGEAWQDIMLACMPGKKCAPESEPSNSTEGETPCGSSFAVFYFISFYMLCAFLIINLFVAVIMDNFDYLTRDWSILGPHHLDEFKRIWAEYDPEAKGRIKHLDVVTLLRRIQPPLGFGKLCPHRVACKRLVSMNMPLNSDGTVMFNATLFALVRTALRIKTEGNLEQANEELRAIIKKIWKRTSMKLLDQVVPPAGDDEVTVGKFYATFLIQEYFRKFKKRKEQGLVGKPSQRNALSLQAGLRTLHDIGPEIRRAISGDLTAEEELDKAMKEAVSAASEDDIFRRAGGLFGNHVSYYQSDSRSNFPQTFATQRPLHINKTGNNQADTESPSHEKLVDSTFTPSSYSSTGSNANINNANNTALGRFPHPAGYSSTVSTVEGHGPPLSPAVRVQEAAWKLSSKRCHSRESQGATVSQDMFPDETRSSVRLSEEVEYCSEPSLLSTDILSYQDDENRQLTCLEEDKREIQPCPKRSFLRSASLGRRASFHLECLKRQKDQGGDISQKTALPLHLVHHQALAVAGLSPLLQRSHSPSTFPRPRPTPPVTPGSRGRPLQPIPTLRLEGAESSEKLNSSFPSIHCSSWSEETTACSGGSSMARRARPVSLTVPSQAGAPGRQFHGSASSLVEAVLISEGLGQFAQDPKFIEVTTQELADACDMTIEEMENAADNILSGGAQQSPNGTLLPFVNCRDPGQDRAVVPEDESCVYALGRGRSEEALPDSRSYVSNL
Chain of Adenosine receptor A3 (Homo sapiens) (P0DMS8 whole entry, looked up): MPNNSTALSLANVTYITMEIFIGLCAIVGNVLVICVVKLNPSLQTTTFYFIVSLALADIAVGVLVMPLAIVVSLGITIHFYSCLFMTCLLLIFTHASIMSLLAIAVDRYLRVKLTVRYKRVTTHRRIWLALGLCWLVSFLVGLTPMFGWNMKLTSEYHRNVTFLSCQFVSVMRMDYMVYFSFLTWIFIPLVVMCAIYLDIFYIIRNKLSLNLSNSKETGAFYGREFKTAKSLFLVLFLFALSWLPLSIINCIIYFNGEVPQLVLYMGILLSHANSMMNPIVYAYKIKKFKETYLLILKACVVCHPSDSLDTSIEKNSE
Chain of Alpha-1A adrenergic receptor (Rattus norvegicus) (P43140 whole entry, looked up): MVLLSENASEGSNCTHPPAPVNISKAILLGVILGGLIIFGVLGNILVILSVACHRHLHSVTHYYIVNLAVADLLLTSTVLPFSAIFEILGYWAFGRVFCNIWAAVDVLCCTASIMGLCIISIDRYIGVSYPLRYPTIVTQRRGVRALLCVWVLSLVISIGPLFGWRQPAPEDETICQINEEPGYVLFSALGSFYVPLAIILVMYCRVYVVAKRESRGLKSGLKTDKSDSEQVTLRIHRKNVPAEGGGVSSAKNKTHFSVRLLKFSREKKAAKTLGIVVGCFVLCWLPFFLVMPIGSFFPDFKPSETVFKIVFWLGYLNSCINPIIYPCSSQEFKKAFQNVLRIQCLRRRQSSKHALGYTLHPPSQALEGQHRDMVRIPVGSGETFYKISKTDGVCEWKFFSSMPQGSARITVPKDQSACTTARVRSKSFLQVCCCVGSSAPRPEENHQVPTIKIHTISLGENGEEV
Chain of B1 bradykinin receptor (Homo sapiens) (P46663 whole entry, looked up): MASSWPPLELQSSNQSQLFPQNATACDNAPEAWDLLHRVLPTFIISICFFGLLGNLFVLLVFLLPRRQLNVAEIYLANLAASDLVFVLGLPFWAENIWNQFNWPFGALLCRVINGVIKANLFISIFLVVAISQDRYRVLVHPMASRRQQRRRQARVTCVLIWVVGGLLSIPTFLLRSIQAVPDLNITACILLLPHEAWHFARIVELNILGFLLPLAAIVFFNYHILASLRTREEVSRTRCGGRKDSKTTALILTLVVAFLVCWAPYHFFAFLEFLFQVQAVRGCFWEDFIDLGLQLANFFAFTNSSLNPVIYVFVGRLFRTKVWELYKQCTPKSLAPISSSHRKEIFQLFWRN

With `Cc1csc(N(C)C(=O)CSc2ccc(-c3ccccc3)nn2)n1`, the inhibition (in general, the relative decrease from the control value, in per cent) in test [1] was 10%; in test [2], 33%; in test [3], 4%; in test [4], 31%; in [5] it was 3%; in test [6], 38%. Further, the inhibition in [7] is 9%; in [8] it was -7%; in test [9], 10%; in [10], 6%; in [11] it was 2%; in test [12] it was 38%. In addition, in test [13], the inhibition was found to be 16%.
